# HEK293 NFkB inh = lowers PMA/ionomycin-induced NF-kB signal in HEK293 cells; HEK-293 NF-kB luciferase reporter, luminescence; inhibition, % at 3 µM; actives 0.21% (n = 62,000); AID 465;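 active = inhibition above the mean of all tested compounds plus 3 SD, cut at about 40% in these data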;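 note: 0% = stimulated DMSO wells and 100% = 10 µM reference inhibitor 5653914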
#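 System: NF-kB luciferase reporter HEK-293 cells | Replication: Single test | Control set: DMSO vs reference inhibitor | Evaluation: % inhibition | Schedule: 1 h pretreatment, 16 h stimulation, 37 °C | Probe or stimulus: PMA with ionomycin | Compound dosing: One dose, 3 µM | Detection: Luciferase luminescence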
# Jurkat tox 60K = cytotoxicity toward Jurkat cells; Jurkat E6.1 viability, ATP luminescence, 48 h; inhibition, % at 4 µM; actives 1.2% (n = 56,000); AID 463;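 active = inhibition above the mean inhibition of all tested compounds plus 3 SD, cut at about 28% in these data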
# MT1-MMP txn act = MT1-MMP promoter transcription activation. activation factor at 10 µM. actives 0.16% (n = 86,000). HT1080 MT1-MMP promoter luciferase reporter, luminescence, overnight; active compounds read high. AID 750;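 active = activation factor of at least 2 for MT1-MMP transcription at 10 µM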
# RORa activator = activators of human nuclear receptor RORA. activation, % at 10 µM. AID 560. CHO-K1 Gal4-RORA LBD luciferase reporter, luminescence; percent increase over mock-subtracted basal signal. actives 1.5% (n = 65,000);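 active = activation above the mean of all tested compounds plus 3 SD, cut at about 49% in these data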;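 note: 0% = DMSO-treated RORA cells and 100% = added signal equal to DMSO minus mock-transfected cells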
# SF-1 act = activates the human nuclear receptor SF-1. AID 522. actives 1.9% (n = 65,000). CHO-K1 Gal4-SF-1 LBD luciferase reporter; % increase over DMSO SF-1-specific signal. activation, % at 10 µM. Q13285;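 active = activation above the mean activation of all tested compounds plus 3 SD, cut at about 50% in these data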
# Target sequence (Q13285 whole entry, looked up, the tested form may be a part): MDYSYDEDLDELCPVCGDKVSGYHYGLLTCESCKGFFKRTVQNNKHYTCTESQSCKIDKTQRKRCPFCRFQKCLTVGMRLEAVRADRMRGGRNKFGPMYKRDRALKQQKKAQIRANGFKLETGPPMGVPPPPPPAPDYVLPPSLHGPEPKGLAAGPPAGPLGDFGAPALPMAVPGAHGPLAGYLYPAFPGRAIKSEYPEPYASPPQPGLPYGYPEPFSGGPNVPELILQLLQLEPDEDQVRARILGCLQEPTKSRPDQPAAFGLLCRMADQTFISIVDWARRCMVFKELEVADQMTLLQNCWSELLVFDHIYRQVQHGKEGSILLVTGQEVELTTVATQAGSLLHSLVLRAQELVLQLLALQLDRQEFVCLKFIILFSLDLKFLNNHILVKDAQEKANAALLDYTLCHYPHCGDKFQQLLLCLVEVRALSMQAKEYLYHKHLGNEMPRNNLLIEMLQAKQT
#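 Assay system: CHO-K1 cells co-transfected with Gal4 DBD–human SF-1 LBD, 5xGal4 luciferase reporter; doses: 10 µM only; incubation: 20 h compound exposure at 37 °C after 1 h cell settling; signal: luciferase light emission; evaluation: percent activation versus DMSO; repeats: one test per compound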
# Numbers without * were called inactive; . = no result shown. The list is not random: actives were taken first. Their share in the collection is about 2.8%.
SMILES,HEK293 NFkB inh,Jurkat tox 60K,MT1-MMP txn act,RORa activator,SF-1 act
Cc1cccc(NC(=O)COc2ccc(Br)cc2)n1,10,-3,1.4,-13,16
COc1ccc(Cc2nnc(NC(=O)c3cccs3)s2)cc1,6,1,1.1,51*,15
CC(=O)Nc1ccccc1N(C)S(=O)(=O)c1ccc(C)cc1,18,45*,1.1,48,28
O=C(COc1ccc(-c2ccccc2)cc1)N1CCN(C(=O)c2cccnc2)CC1,20,-3,1.2,-2,16
CCSc1nnc(NC(=O)c2cccs2)s1,-15,6,1.3,50*,43
COc1cccc(-c2nc(-c3ccccn3)no2)c1OC,-19,-11,1.3,15,50*
COCCNC(=O)c1cc(-c2cccs2)on1,-1,10,1.2,145*,48
Cc1cc(C)cc(-n2ccnc2SCC(=O)Nc2nccs2)c1,-2,12,1.1,-29,15
c1ccc(Cn2c(-c3ccco3)nc3nc4ccccc4nc32)cc1,-27,1,1.6,75*,82*
COc1ccc(-c2nc(-c3ccc(Br)o3)no2)cc1OC,2,-7,1.7,60*,87*
O=C(CSc1nnc(-c2cccnc2)o1)Nc1ccccn1,-9,-1,1.2,33,76*
CCc1nnc(NC(=O)CSc2nc3c(cc2C#N)CCC3)s1,-22,2,0.8,7,75*
Cc1cnc(NC(=O)c2ccco2)s1,2,.,1.6,71*,53*
CC(=O)c1sc(NC(=O)C2(F)C(F)(F)C(F)(F)C(F)(F)C(F)(F)C2(F)F)nc1C,90*,90*,0.9,-90,-93
O=C(Nc1ccc2c(c1)OCO2)c1cccc(Cl)c1,-13,5,1.2,30,67*
Cc1ccc(NC(=O)c2ccc(NS(=O)(=O)c3c(C)noc3C)cc2)cc1C,4,-2,1.1,2,21
O=C(CSc1nnc2ccccn12)c1ccc2c(c1)OCCO2,-50,-8,1.4,51*,64*
c1ccc(C(Cc2nc(-c3ccccn3)no2)c2ccccc2)cc1,-9,-2,1.3,20,14
CNc1nc(C)c(C(=O)OCC(=O)OC)s1,10,2,1.2,12,-3
Cc1cc(NC(=O)c2ccc3c(c2)C(=O)N(C)C3=O)no1,.,.,1,.,.
NS(=O)(=O)c1ccc(CCNc2ncnc3sccc23)cc1,29,85*,1.1,-44,-13
Cc1sc(NC(=O)c2ccco2)nc1-c1ccccc1,.,.,1.4,.,.
COc1ccc2nc(NCc3ccccc3)[nH]c2c1,11,20,1.5,52*,36
O=C(NCCCN1CCOCC1)c1ccccc1,.,.,1.3,.,.
Cn1ncc2c(Nc3ccccc3Br)ncnc21,.,.,1,-14,-5
SMILES,HEK293 NFkB inh,Jurkat tox 60K,MT1-MMP txn act,RORa activator,SF-1 act
CCOc1cc(C)c(Cl)cc1S(=O)(=O)n1cnc2ccccc21,13,3,1.1,-25,-4
Cn1c(-n2c(CCCN3C(=O)c4ccccc4C3=O)nc3ccccc3c2=O)nc2ccccc21,11,-1,1.1,-8,-9
Cc1noc(C(=O)Nc2sc3c(c2C#N)CCC3)c1Cl,-32,-6,1.2,52*,48
O=C1Nc2ccc(Br)cc2C1(O)Cc1ccncc1 (centres undefined),3,-6,1.1,-12,8
Cc1ccc(Cc2nc(-c3ccccn3)no2)cc1,.,.,1.1,.,.
O=C1CN(C(=O)CN2CCCC2)C(c2ccccc2)c2cc(Br)ccc2N1 (centres undefined),11,-5,1.4,-4,8
CCc1ccccc1NC(=O)N1C2CCCC1CC(NC(=O)C(C)(C)C)C2 (centres undefined),16,7,1.1,0,17
O=C(Nc1ccc(F)c(F)c1)c1ccc2c(c1)OCO2,-32,2,1.3,24,66*
CCOC(=O)/C=C/C(=O)OCC(=O)Nc1ccc(Cl)cn1,.,.,1.2,.,.
O=C(Nc1nnc(C(F)(F)F)s1)c1cccnc1,-37,4,1.2,66*,60*
O=C(CN1CCC(n2nnc3cc(C(F)(F)F)ccc32)CC1)NCc1cccs1,18,7,1.1,-3,1
Cc1c(NC(=O)C23CC4CC(CC(C)(C4)C2)C3)c(=O)n(-c2ccccc2)n1C,8,-8,2*,-3,-2
O=C(Nc1nnc(SCc2ccccc2)s1)c1cccs1,-4,2,1.1,34,47
COc1ccc(Cl)cc1NC(=O)c1ccccc1C,.,.,1,.,.
CCCOc1ccc(OCCSc2ncccn2)cc1,-27,7,1,48,28
c1ccc(-c2nc3ccccc3s2)nc1,-23,0,0.8,34,60*
COc1ccc(-n2ncc3c(Nc4cccc(C)c4)ncnc32)cc1,.,.,1.2,30,80*
Clc1ccc(OCc2nc(-c3ccncc3)no2)c(Cl)c1,-58,1,0.7,48,86*
CCOC(=O)/C=C1\SCC(=O)N1CC(=O)NC1CCCCC1,8,4,1.3,3,-5
COc1ccccc1-c1cc(C(F)(F)F)nc(S(=O)(=O)CCCC(=O)O)n1,.,.,1.1,.,.
CC(=O)c1c(N2CCN(C(=O)c3ccco3)CC2)nc(=S)n(-c2ccccc2)c1C,18,4,1,-8,0
CN1C(=O)NC(c2ccccc2)C2=C1CN(c1cccc(C(F)(F)F)c1)C2=O (centres undefined),10,4,1.1,6,-5
N#Cc1cc2ccccc2nc1SCc1ccccn1,-10,-6,1.7,71*,67*
CC1(C)CC(C)(c2ccc(O)cc2O)N(c2ccc3ccccc3c2)C(=S)N1 (centres undefined),.,.,1.1,.,.
Cc1ccc2cc3cc(C(=O)N4CCCCC4C)oc3nc2c1 (centres undefined),-58,-2,1,27,65*
SMILES,HEK293 NFkB inh,Jurkat tox 60K,MT1-MMP txn act,RORa activator,SF-1 act
O=S(=O)(CCc1nc2ccccc2s1)c1ccc(Cl)cc1,.,.,1,.,.
CCCC(=O)Nc1nc2ccc(OC)cc2s1,-14,2,1.4,56*,54*
CCn1c(-c2cc(Br)ccc2O)n[nH]c1=S,10,0,1,-12,-12
COCCNc1oc(-c2ccc(C)cc2)nc1C#N,.,.,1.6,48,61*
CC(=O)OC1CC(C)(C)N(OC(=O)c2ccc(N)cc2)C(C)(C)C1,10,-8,1,-3,-11
O=C1CN(C(=O)C2CC2)c2ccccc2N1,.,.,1,.,.
COCCn1c(C)cc(C(=O)COC(=O)c2ccc3ncsc3c2)c1C,-1,0,1.7,27,52*
CCOC(=O)CSc1nc2cc(OCC)ccc2cc1C#N,-5,-5,1.7,53*,2
Cc1ccccc1NC(=O)Cn1cnc2c(oc3ccccc32)c1=O,-1,.,1.1,-3,9
